# EBV gp42 inh – Epstein-Barr virus gp42 inhibitors, primary screen, biochemical, uHTS, fluorescence polarization. inhibition, % (tested at 21.74 µM). Fluorescence polarization binding assay, mP read-out. 0.42% of 220,000 active; in the data active = inhibition above about 50%
# Target sequence (Q1HVG2 whole entry, looked up): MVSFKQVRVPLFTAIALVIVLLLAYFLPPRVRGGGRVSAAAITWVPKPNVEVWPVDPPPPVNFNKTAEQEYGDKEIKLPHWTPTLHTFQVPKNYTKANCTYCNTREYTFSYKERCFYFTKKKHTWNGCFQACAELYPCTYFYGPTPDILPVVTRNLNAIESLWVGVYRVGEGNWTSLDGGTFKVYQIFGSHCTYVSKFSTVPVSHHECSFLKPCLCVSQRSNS
# MPTP block – mitochondrial permeability transition pore inhibitors, primary screen, biochemical, isolated mouse mitochondria, absorbance | Ca2+ swelling absorbance, 30 min | inhibition, % at 10 µM | 1.4% of 360,000 active;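 active = inhibition of 50% or more, scaled per plate between neutral and stimulator controls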
# CHOP inhibitor – inhibitors of CHOP promoter induction, primary screen, cell-based, unfolded protein response, luciferase reporter. CHO-K1 CHOP-promoter luciferase, tunicamycin-induced, 15-18 h. inhibition, % at 10 µM. 3.8% of 220,000 active;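 active = compounds that reduced the stress-induced luciferase reporter signal by more than about 70% of percent inhibition, limit read from the data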
# TbMetRS inhib – T. brucei MetRS inhibitors, primary screen, biochemical, luminescence; methionyl-tRNA synthetase (Trypanosoma brucei brucei); purified T. brucei MetRS, ATP depletion, Kinase-Glo luminescence; inhibition, % at 11.9 µM; 0.4% of 360,000 active;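 active = inhibition above a per-plate cutoff of the control wells' mean inhibition plus 3 SD, cut at about 5.5% in these data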
#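 technique = Kinase-Glo luminescence, ATP depletion format | system = purified MetRS (methionyl-tRNA synthetase) enzyme from Trypanosoma brucei | timing = 15 min preincubation, 2 h reaction, all 25 °C | evaluation = percent inhibition versus plate control medians | dosing = single dose, 11.9 µM final nominal, 0.9% final DMSO | also added = substrates ATP, L-methionine and bulk Escherichia coli tRNA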
# NR3A LBD binder – binders of NR3A ligand-binding domain, primary screen, biophysical, differential scanning fluorimetry, uHTS; Tm shift relative to glycine control, % at 25 µM; NR3A LBD differential scanning fluorimetry, Tm shift; 0% = protein alone, 100% = glycine-bound protein; Glutamate receptor ionotropic, NMDA 3A (GRIN3A) ligand-binding domain; 2.5% of 340,000 active;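 active = melting temperature shift of at least 10% of the positive control shift, at one fixed dose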
# WT yeast gro inh – growth inhibition of WT strain, primary screen, mitochondrial fusion inhibitor project, WT and mutant strains, chemical genetic; inhibition, % at 10 µM; 2.1% of 190,000 active; mitochondrial fusion phenotypic screen; in the data active = inhibition above about 58%; tested in S. cerevisiae
# Hits are given with their value; i = inactive; nt = no result shown; ! = not active in a repeat. Compounds with a hit are over-represented: about 6.4% of the library has one in this group of screens.
SMILES,EBV gp42 inh,MPTP block,CHOP inhibitor,TbMetRS inhib,NR3A LBD binder,WT yeast gro inh
O=C(NNC(=O)C1CCN(S(=O)(=O)c2ccc(Cl)cc2)CC1)c1ccc(S(=O)(=O)N2CCCCC2)cc1,i,i,i,i,22,i
Clc1ccc(-c2cn3c(n2)-c2ccccc2C3)cc1Cl,i,i,i,i,30,i
CN1C(=O)N(C)C2(c3ccccc3)NNC(N)=NC12c1ccccc1 (stereo not given),i,i,i,i,i,nt
Cc1ccn(-c2ccc(NC(=O)c3cccs3)cc2)n1,nt,i,nt,i,26,nt
CCCCCC(=O)NC(NC(=S)N1CCOCC1)C(Cl)(Cl)Cl (stereo not given),i,i,i,i,i,i
CN(Cc1c(C(=O)N/N=C/c2ccc(O)cc2)nnn1-c1nonc1N)c1ccccc1,nt,i,nt,i,24,nt
Cc1cc(C(=O)CSc2nc3ccccc3c(=O)n2C)c(C)n1CC1CCCO1 (stereo not given),i,nt,74,nt,nt,i
CC(C)Cn1c(CN2C(=O)c3ccccc3C2=O)nc2ccccc2c1=O,i,i,i,i,20,i
CCC(C)NS(=O)(=O)c1ccc(NC(=O)c2cccs2)cc1 (stereo not given),i,i,i,i,i,i
Oc1ccc(/C=N/Nc2cccc3cccnc23)c(O)c1,i,i,i,i,32,i
CCCCNC(=O)Cn1c(=O)oc2cc(S(=O)(=O)N3CC(C)CC(C)C3)ccc21 (stereo not given),i,i,94,i,i,i
O=C(Nc1nccs1)[C@@H]1CC=C[C@@H]2CCN(Cc3ccccc3)C(=O)[C@@H]21,nt,i,nt,i,i,nt
CN1CCC2(CC1)C1CN(C)CC=C1C(C#N)=C(N)C2(C#N)C#N (stereo not given),75.7!,i,i,i,i,i
c1ccc2c(c1)CCN(c1nc(CN3CCOCC3)nc3sc4c(c13)CCCC4)C2,i,i,84.5,i,i,i
COc1ccc(CN(Cc2ccc(C(=O)O)cc2)C(=S)Nc2cccc(C)c2)cc1OC,i,i,i,i,12.2,i
Cc1cccc(N2CCN(CC(=O)N(C)Cc3ccccc3)CC2C)c1 (stereo not given),nt,i,nt,i,i,nt
CCOC(=O)c1c(O)c2ccccc2n(-c2ccccc2)c1=O,i,i,i,i,11.0,i
CCC/C(=N/Nc1ccc(Cl)cc1)c1cnnc(-c2ccccc2)n1,nt,nt,nt,nt,i,nt
Cc1nn2c(N)c(C#N)cnc2c1-c1ccccc1,i,i,i,i,i,i
COc1ccc(Nc2cc(Nc3cccc(OC)c3)ncn2)cc1,nt,i,nt,i,27,nt
Brc1ccc(Nc2ncnc3[nH]ncc23)cc1,i,i,i,i,26,nt
Cc1cc(S(=O)(=O)NCc2ccccc2)ccc1OCC(=O)NCc1ccncc1,nt,i,nt,i,13,nt
O=C1OC(c2ccccc2)(c2ccc3cc(O)ccc3c2)c2ccccc21 (stereo not given),nt,i,nt,i,10.4,nt
COc1ccc2c(C=Nc3c(C)n(C)n(-c4ccccc4)c3=O)c(O)n(Cc3ccco3)c(=O)c2c1,78.4,i,i,i,i,i
c1ccc(CCNc2nc(-c3ccccn3)nc3ccccc23)cc1,i,i,81,i,i,nt
SMILES,EBV gp42 inh,MPTP block,CHOP inhibitor,TbMetRS inhib,NR3A LBD binder,WT yeast gro inh
CCN(Cc1ccccc1)S(=O)(=O)c1ccc(C(=O)N(CCCN(C)C)c2nc3cc4c(cc3s2)OCO4)cc1,nt,i,nt,i,i,nt
O=C(NC1CC1)c1c[nH]c2ccc(S(=O)(=O)Nc3cccc(C(F)(F)F)c3)cc2c1=O,i,i,i,i,11,i
Nc1nc(O)c(Sc2ccccc2[N+](=O)[O-])c(=O)[nH]1,nt,i,nt,i,17,nt
CNC(=S)N(CCc1c(C)[nH]c2ccc(Cl)cc12)Cc1cccs1,i,nt,i,nt,nt,i
O=C(Cc1ccc(Cl)cc1)Nc1ccc(NC(=O)c2cccs2)cc1,i,i,i,i,i,i
CCn1c(C)nc2cc(C(=O)NNC(=S)Nc3ccccc3OC)ccc21,i,nt,i,nt,i,nt
Cc1cccc(-c2cc3c(N=O)c4ccccc4c-3n[nH]2)c1,i,i,85,i,i,i
Cc1ccc(O)c(C(=O)CC(=O)c2ccc(Cl)cc2)c1,nt,i,nt,i,i,nt
Cc1ccc(S(=O)(=O)N/N=C/c2ccc(OS(=O)(=O)c3ccc(C)c([N+](=O)[O-])c3)cc2)cc1,i,i,80,i,i,i
CCOC(=O)[C@H]1[C@H]2COc3ccc(OC)cc3[C@@H]2N2C(=O)CN(Cc3ccccc3)C(=O)[C@@]12C,nt,i,nt,i,i,nt
CC(=O)CSc1ncnc2scc(-c3ccc(F)cc3)c12,i,i,i,i,i,i
Cc1onc(-c2c(F)cccc2Cl)c1C(=O)OCC(=O)NC(=O)NCC(C)C,i,i,i,i,i,i
O=C(Nc1ccc(Cl)cc1)C1C2CCC3C(CCC21)C3(Cl)Cl (stereo not given),i,i,71.6,i,i,i
C=C(C)COc1ccc(-c2ncncc2Oc2ccc(OC)cc2)c(O)c1,i,i,i,i,21,i
C/C(=N\NC(=O)C1CC1)c1ccc(NC(=O)c2ccc(Br)o2)cc1,i,nt,i,nt,nt,i
Cc1cccc(C)c1Nc1nnc(SCc2nc3ccccc3c(=O)[nH]2)s1,i,i,i,i,31.6,i
O=C(Nc1ccc(Cl)cc1)c1cc2c(cc1O)[nH]c1ccccc12,i,i,77.1,i,31.5,nt
CCOC(=O)/C(=C\c1ccc(N2CCC(c3ccccc3)=N2)cc1)C(C)=O,nt,i,nt,i,i,nt
C/C(=N/NC(=O)c1ccc(Cl)s1)c1ccc(NC(=O)COc2ccc(Cl)cc2)cc1,i,i,i,i,i,i
CCCn1c(SCC(=O)Nc2nonc2C)nnc1-c1ccoc1C,i,i,i,i,i,i
O=C(Nc1nc(=O)c2ccccc2s1)c1ccc(F)cc1,i,i,91.2,i,i,i
Cc1ccc(C)c2sc(NC(=O)C3CC3)nc12,nt,i,nt,i,i,nt
COc1cccc(-c2nc(CS(=O)(=O)CC(=O)Nc3cc(C)ccc3C)c(C)o2)c1,i,i,77.2,i,i,i
O=C(Nc1nnc(Cc2ccc(F)cc2)s1)Nc1ccccc1F,nt,i,nt,i,i,nt
CC1CCN(C(=O)c2cc3nc(-c4ccccc4)cc(-c4ccccc4)n3n2)CC1,i,i,75,i,i,i
O=C(NNC(=O)c1ccccc1OCc1ccccc1)c1ccccc1F,nt,i,nt,i,10,nt
O=C(Nc1nc2c(F)cc(F)cc2s1)c1ccccn1,i,i,79,i,i,i
